Activity calls are given as the source filed them. No cut-off for these calls is given here.
How the values were obtained:
MCF7 [1] = assay: Induction of apoptosis in human MCF7 cells assessed as increase in cleaved PARP 1 level at 1 to 10 uM after 3 hrs by Western blot analysis; type: functional, cell-based
Procedure, shortened: (§1)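 Western blot of KOPN-8 and MCF-7 lysates made in RIPA-type buffer (Tris pH 7.5, Triton X-100, deoxycholate, SDS) with protease and phosphatase inhibitors. 30 μg protein per lane was run on 4–12% Bis-Tris SDS-PAGE and transferred to nitrocellulose. Blots were probed for cleaved caspase-7 and PARP-1 and detected with IR-dye secondaries. Menadione served as positive control: 10 μM in KOPN-8, 30 μM in MCF-7. Blots are representative of three independent experiments.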

KOPN-8 [2] = assay: Induction of cell death in human KOPN8 cells at 4 to 10 uM after 24 hrs; type: functional, cell-based
UoC-B1 [3] = assay: Antiproliferative activity against human UOCB1 cells assessed as reduction in cell viability at 0.1 to 250 uM by CellTiter-Glo assay; type: functional, cell-based
Procedure, shortened: (§2)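 CellTiter-Glo luminescent viability readout. Cells kept at 37 °C under 5% CO2. HMEC primary cells grown in basal medium with growth kit; leukemia lines and murine BCR-ABL (WT, Bax/Bak DKO) cultured per earlier description. Positive controls: staurosporine 25 μM, gambogic acid 10 μM, a toxic quinoline. At least two biological replicates in technical triplicate; luminescence normalized to untreated controls; EC50 computed.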

MCF7 [4] = assay: Upregulation of Trx expression in human MCF7 at 10 uM after 3 to 6 hrs by Western blot analysis; type: functional, cell-based
Procedure, shortened: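 Western blot of KOPN-8 or MCF-7 lysates, 30 μg protein per lane on 4–12% Bis-Tris SDS-PAGE and transferred to nitrocellulose. Blots were probed with an oxidative stress defense antibody cocktail (catalase, SOD1, Trx, smooth muscle actin) and tubulin, and detected with IR-dye secondaries on a LI-COR Odyssey.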

KOPN-8 [5] = assay: Induction of apoptosis in human KOPN8 cells assessed as increase in cleaved PARP 1 level at 1 to 10 uM after 3 hrs by Western blot analysis; type: functional, cell-based; procedure, shortened: as §1
[6] = Stability in CH3CN assessed as micheal adduct formation by measuring intact compound incubated for 16 hrs in presence of NAC by LC-MS analysis; type: physicochemical
KOPN-8 [7] = assay: Induction of mitochondrial membrane potential loss in human KOPN8 cells at 1 to 3 uM after 24 to 48 hrs by TMRM staining based flow cytometric analysis; type: functional, cell-based
Procedure, shortened: (§3)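 TMRM flow cytometry. KOPN-8 (4 × 10^4 or 5 × 10^5 per well) or MCF-7 (2 × 10^4 or 2 × 10^5 per well) were seeded 24 h, then treated 24–48 h. FCCP 10 μM was added 10 min before staining as positive control. Cells were stained with TMRM 100 nM for 0.5 h, then PBS-washed, resuspended in PBS with 1% FBS and analysed by flow cytometry; DAPI flagged compromised cells.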

SEM cells = assay: Antiproliferative activity against human SEM cells assessed as reduction in cell viability at 1 to 10 uM by CellTiter-Glo assay; type: functional, cell-based; procedure, shortened: as §2
B-ALL [8] = assay: Cytotoxicity against BCR-ABL positive p185-positive mouse B-ALL cells expressing human BCL-W assessed as inhibition of cell viability after 24 hrs by AnnexinV-FITC/propidium iodide staining based flow cytometric analysis; type: functional
[9] = Stability in DMSO assessed as micheal adduct formation by measuring intact compound incubated for 16 hrs in presence of NAC by LC-MS analysis; type: physicochemical
MCF7 [10] = assay: Upregulation of Trx level in human MCF7 after 3 to 6 hrs by Western blot analysis; type: functional, cell-based
Procedure, shortened: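 MCF-7 cells were exposed to compound for 3 or 6 h. Lysates were made in Tris-HCl pH 7.5 RIPA-type buffer with protease/phosphatase inhibitors and quantified by BCA. 30 μg protein per lane was run on 4–12% Bis-Tris SDS-PAGE in MES and transferred to nitrocellulose. Blots were probed for thioredoxin with tubulin as reference, detected with IR-dye secondaries (1:15 000) and scanned on an infrared imager.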

KOPN-8 [11] = assay: Induction of mitochondrial membrane potential loss in human KOPN8 cells at 10 uM after 24 to 48 hrs by TMRM staining based flow cytometric analysis; type: functional, cell-based; procedure, shortened: as §3
B-ALL [12] = assay: Antiproliferative activity against mouse B-ALL cells harboring Bax/Bak double knockout mutant assessed as reduction in cell viability at 1 to 10 uM by CellTiter-Glo assay; type: functional, cell-based; procedure, shortened: as §2
UoC-B1 [13] = assay: Antiproliferative activity against human UOCB1 cells assessed as reduction in cell viability at 1 to 10 uM by CellTiter-Glo assay; type: functional, cell-based; procedure, shortened: as §2
[14] = Stability in CH3CN assessed as micheal adduct formation by measuring intact compound incubated for 16 hrs in presence of NAC by NMR analysis; type: physicochemical
KOPN-8 [15] = assay: Induction of apoptosis in human KOPN8 cells assessed as increase in cleaved PARP 1 level at 1 to 100 uM after 24 hrs by Western blot analysis; type: functional, cell-based; procedure, shortened: as §1
KOPN-8 [16] = assay: Cell cycle arrest in human KOPN8 cells assessed as decrease in accumulation at G1/G0 phase at 10 uM incubated for 24 hrs by propidium iodide staining based flow cytometric analysis relative to control; type: functional; details: KOPN-8, 24 h
Procedure, shortened: (§4)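 KOPN-8 plated at 1.00 × 10^6 cells/plate, held 12 h at 37 °C, treated 24 h at 10 μM; DMSO vehicle and 2 μM staurosporine as controls. Cells fixed in cold methanol, RNase-treated, stained with PI (50 μg/mL); cell-cycle distribution by flow cytometry.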

U2OS = assay: Ratio of concentration required for induction of apoptosis in human U2OS cells to concentration required for induction of mito-phagy in human U2OS cells transfected with mKeima-Red-Mito-7; type: functional
KOPN-8 [17] = assay: Cell cycle arrest in human KOPN8 cells assessed as decrease in accumulation at S phase at 10 uM incubated for 24 hrs by propidium iodide staining based flow cytometric analysis relative to control; type: functional; details: KOPN-8, 24 h; procedure, shortened: as §4
MDA-MB-231 = assay: Induction of ROS colocalization in mitochondria of human MDA-MB-231 cells at 30 uM incubated for 1 hr in presence of NAC by CellROX green reagent/mitotracker deep red staining based confocal microscopic method; type: functional, cell-based
Procedure, shortened: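 MDA-MB-231 plated at 4 × 10^4/well in phenol-red-free medium, 12 h at 37 °C; for rescue, NAC 100 μM pretreatment 0.5 h. Compound 30 μM or DMSO for 1 h, then CellROX green 5 μM final, MitoTracker Deep Red 250 nM, Hoechst 33342 500 nM (0.5 h before imaging). Washed twice, live spinning-disk confocal at 63×; two independent experiments.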

KOPN-8 [18] = assay: Induction of apoptosis in human KOPN8 cells at 10 uM by Annexin V-FITC and propidium iodide staining based flow cytometry; type: functional, cell-based; details: TDE = time-dependent effect
Procedure, shortened: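 KOPN-8 cells were plated at 1.00 × 10^6 per plate and held 12 h at 37 °C, then treated 24 h; positive control 2 μM staurosporine, vehicle DMSO. Cells were stained with Annexin V-FITC and PI and analysed by flow cytometry (FACSCalibur). Profiles are representative of three independent biological replicates.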

CC1=C2CC(C)(C)/C=C/C(=O)/C(C)=C\C3=C[C@H](C)C[C@]3(O2)C1=O [JATROPHONE]
Activity (MCF7 [1]): Active
Activity (KOPN-8 [2]): Active
inhibition (UoC-B1 [3]): Active
Activity (MCF7 [4]): inactive
Activity (KOPN-8 [5]): Active

CC(=O)O[C@H]1/C2=C/[C@@H](C)C(=O)C[C@H]3[C@@H](/C=C(\C)C(=O)[C@H]2C[C@H]1C)C3(C)C
Stability [6]: Stable
Activity (KOPN-8 [7]): Active
inhibition (SEM cells): Active
IC50 (B-ALL [8]): 14.4 µM
Stability [9]: Stable
Activity (MCF7 [10]): Dose-dependent effect
Activity (KOPN-8 [11]): inactive
inhibition (B-ALL [12]): Active
inhibition (UoC-B1 [13]): Active
Stability [14]: Stable
Activity (KOPN-8 [15]): Active
inhibition at 10 µM (KOPN-8 [16]): 5%
Ratio (U2OS): 5
inhibition at 10 µM (KOPN-8 [17]): 5%
Activity (MDA-MB-231): inactive
Activity (KOPN-8 [18]): Tde

From ChEMBL document CHEMBL4334444, “Studies of Jatrogossone A as a Reactive Oxygen Species Inducer in Cancer Cellular Models” (J Nat Prod, 2019)
